Assay outcomes: PubChem BioAssay, several laboratories
NS3 helicase inh: HCV NS3 helicase inhibition. inhibition, % at 10.9 µM. AID 1800. NS3 helicase DNA unwinding, Cy5 molecular beacon fluorescence. hit rate 0.56% among 290,000;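 active means inhibition above the mean of all tested compounds plus 3 SD, set per campaign, cut at about 35% in these data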;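 further: 0% = DMSO wells and 100% = thioflavine S control wells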
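assay system = NS3 helicase fragment of HCV | buffer or medium = MOPS pH 6.5, MgCl2, DTT, Tween20, BSA | timing = 60 min unwinding reaction at 25 °C after ATP addition | signal = Cy5 beacon fluorescence read at start and 1 h | read-out basis = % inhibition of unwinding | control set = low DMSO, high thioflavine S at 110 µM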
FGF22 binding: shifts melting point of recombinant human FGF22; Q9HCT0; recombinant FGF22 thermal shift, SYPRO orange fluorescence; percent of sucrose octasulfate shift, DMSO zero; activity (Tm shift, normalised), % at 9.99 µM; hit rate 1.5% among 340,000;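 active means mean Tm shift, scaled 0 neutral to 100 positive control, at about 1.3% or above, every replicate too, limit read from the data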
Target sequence (Q9HCT0 whole entry, looked up): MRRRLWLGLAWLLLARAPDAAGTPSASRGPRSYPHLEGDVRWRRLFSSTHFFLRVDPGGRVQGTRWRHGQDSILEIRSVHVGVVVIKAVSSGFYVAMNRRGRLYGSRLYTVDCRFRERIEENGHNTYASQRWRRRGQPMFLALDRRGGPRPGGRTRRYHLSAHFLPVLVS
NR3A LBD binder: modulates the human NR3A ligand-binding domain; Tm shift relative to glycine control, % at 25 µM; NR3A LBD differential scanning fluorimetry, Tm shift; 0% = protein alone, 100% = glycine-bound protein; AID 1259313; hit rate 2.5% among 340,000;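 active means melting temperature shift of at least 10% of the positive control shift, at one fixed dose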
DNA FID counter-1: fluorescent intercalator displacement, NS3 helicase counter-screen | hit rate 0.17% among 290,000 | inhibition, % at 7.9 µM | DNA fluorescent intercalator displacement, fluorescence;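 further: 0% = vehicle and 100% = reference compound; higher means more ethidium bromide displaced from hairpin DNA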
EBNA-1 inhibitor: blocks EBNA-1 binding to DNA. EBNA-1 DNA binding, fluorescence polarization. inhibition, % at 14.8 µM. hit rate 0.34% among 300,000. AID 1950; in the data active means inhibition above about 28%
ZTA DNA inh: ZTA (EBV) inhibition in EBNA-1 counter-screen | ZTA-DNA binding, fluorescence polarization | P03206 | inhibition, % at 11 µM | hit rate 0.15% among 320,000; in the data active means inhibition above about 33%
Target sequence (P03206 whole entry, looked up): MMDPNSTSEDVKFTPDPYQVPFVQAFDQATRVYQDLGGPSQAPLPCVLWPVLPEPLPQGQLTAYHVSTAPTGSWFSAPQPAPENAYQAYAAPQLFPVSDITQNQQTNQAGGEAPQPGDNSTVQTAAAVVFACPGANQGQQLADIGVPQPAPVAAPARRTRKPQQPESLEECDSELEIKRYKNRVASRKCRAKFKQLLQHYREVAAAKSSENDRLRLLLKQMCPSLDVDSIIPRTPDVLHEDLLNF
NS3 hel confirm: HCV NS3 helicase inhibition, confirmation assay | shares compounds with NS3 helicase inh | NS3 helicase DNA unwinding, Cy5 molecular beacon fluorescence | inhibition, % at 10.9 µM | hit rate 31% among 1,600 | AID 1943;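 active means inhibition above the mean of all tested compounds plus 3 SD, cutoff set per campaign, cut at about 36% in these data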
DNA FID counter-2: intercalator displacement, NS3 helicase counter-screen; shares compounds with NS3 helicase inh; AID 1945; inhibition, % at 7.9 µM; hit rate 4% among 1,600; DNA fluorescent intercalator displacement, fluorescence;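 further: 0% = vehicle and 100% = reference compound; higher means more displacement of ethidium bromide from the DNA hairpin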
DNA FID DR: displaces fluorescent intercalator from DNA, HCV helicase counter-screen; shares compounds with NS3 helicase inh; IC50, µM; 120 tested, under 10 active; fluorescent intercalator displacement from DNA, fluorescence; call rule not given here
* marks the source's active call; other numbers are inactive results; · = no result shown; + = active, no number. In the library only some 3.6% were active in any assay of this set; here they are far more common. Unless noted, no stated cut-off is given here; in the data, active means inhibition above about 37%; inactive means the rest.

SMILES | NS3 helicase inh | FGF22 binding | NR3A LBD binder | DNA FID counter-1 | EBNA-1 inhibitor | ZTA DNA inh | NS3 hel confirm | DNA FID counter-2 | others
N#C/C(=C/c1ccc(Br)o1)C(N)=S | 37* | · | · | -5 | 5 | 21 | -15 | 0
O=C(C1=C(O)C(=O)N(CCc2ccccc2)C1c1ccncc1)c1cc2ccccc2o1 (configuration not stated) | 39* | 0 | -1 | -41 | -26 | -1 | 13 | -28
O=C(CCC(=O)NCc1ccccc1)NCc1ccccc1 | 48* | 0 | 0 | -14 | -5 | -7 | -11 | -3
CC(=O)n1nc(-c2ccc(C)cc2)nc1NCc1ccc(F)cc1 | -3 | 0 | 5 | -6 | · | · | · | ·
Cc1cc(N2C(=O)C(O)=C(C(=O)c3ccco3)C2c2cccc(Oc3ccccc3)c2)no1 (configuration not stated) | 66* | 0 | -9 | -37 | -1 | 2 | 116* | 2 | DNA FID DR=>79
COc1ccc(C(=O)NC2CC(C)(C)Cc3c2cnn3-c2ccccc2)cc1OC (configuration not stated) | 2 | 0 | -1 | -50 | 7 | -9 | · | ·
C/C=C/c1ccc2c(c1)O[C@H](CN(C)C(=O)Nc1cc(F)ccc1F)[C@H](C)CN([C@@H](C)CO)S2(=O)=O | · | 1 | · | · | · | · | · | ·
CC(C)CCN1CCN=C1Nc1ccccc1 | 50* | 0 | -2 | 0 | 6 | 11 | -19 | 12
O=C(Cc1ccc(Br)cc1)NNC(=O)Nc1ccc(Cl)cc1 | -8 | 1 | -3 | -2 | 1 | -6 | · | ·
CCOc1cccc(C2C(C(=O)c3ccc(C)o3)=C(O)C(=O)N2Cc2ccccc2)c1 (configuration not stated) | 62* | 0 | -1 | -34 | · | · | 79* | -29 | DNA FID DR=>79
CCC1=Nc2cc(C(=O)NCc3ccco3)ccc2Sc2ccc(Cl)cc21 | 37* | · | -8 | -32 | 1 | 0 | -2 | -46
Cc1cccc(C(=O)OCc2cc(=O)oc3c(C)c(C)ccc23)c1O | 37* | · | 2 | -8 | -10 | -17 | -11 | 14
COC1=C/C(=C/c2c(N)n3nc(-c4ccc(C)cc4)sc3nc2=O)C=CC1=O | 44* | 0 | 7 | -3 | · | · | 25 | -15
CN=c1scc(-c2cccs2)n1/N=C/c1ccc(O)c(O)c1O | 54* | 43* | 2 | -19 | -2 | 0 | -8 | 13
Oc1c(Br)cc(Br)cc1/C=N/NC(=S)N[C@H]1CC2C=CC1C2 (some centres not stated) | 37* | 0 | 14* | -19 | -4 | 9 | 59* | 15 | DNA FID DR=>79
CCCC#Cc1ccc([C@@H]2[C@@H](C#N)N(C(=O)C3CCC3)[C@@H]2CO)cc1 | · | 0 | · | · | · | · | · | ·
C[C@H](CO)N1C[C@H](C)[C@@H](CN(C)S(=O)(=O)c2ccc(Cl)cc2)Oc2ccc(NC(=O)Nc3ccc(C(F)(F)F)cc3)cc2CC1=O | · | 0 | · | · | · | · | · | ·
O=C(C[C@@H]1C[C@H]2c3cc(NS(=O)(=O)c4ccccc4)ccc3O[C@H]2[C@H](CO)O1)NCC1CC1 | · | 0 | · | · | · | · | · | ·
CSc1ccc(/C=N/Nc2cccc(C(=O)O)c2)cc1 | 38* | · | -13 | -11 | · | · | 76* | -5
O=C(O)CCCNc1cc(N2CCN(C(=O)c3ccco3)CC2)c2noc3c2c1C(=O)c1ccccc1-3 | 37* | 0 | 6 | -50 | 81* | 149* | 72* | -26
CNc1ccc(Br)cc(C(=O)/C=C/c2cccc(OC)c2)c1=O | 44* | · | -3 | -18 | 10 | 0 | 54* | 15 | DNA FID DR=>79
C[C@H](CO)N1C[C@H](C)[C@H](CN(C)S(=O)(=O)c2cn(C)cn2)Oc2ccc(NC(=O)Nc3cccc4ccccc34)cc2CC1=O | · | 0 | · | · | · | · | · | ·
COC(=O)c1ccc(Cn2nnc3c(=O)[nH]c(C4CCCN(S(=O)(=O)c5cccc(Cl)c5)C4)nc32)cc1 (configuration not stated) | 38* | 0 | 0 | -19 | -6 | -19 | -3 | -40
O=C(O)/C(CC(=O)c1ccc(Cl)cc1)=N/Nc1ccc([N+](=O)[O-])cc1[N+](=O)[O-] | 38* | · | 21* | 30 | 2 | 6 | 52* | 56*
O=C(NCC[C@@H]1CC[C@@H](NC(=O)Nc2cc(F)ccc2F)[C@@H](CO)O1)Nc1ccc(Cl)cc1 | · | 0 | · | · | · | · | · | ·
SMILES | NS3 helicase inh | FGF22 binding | NR3A LBD binder | DNA FID counter-1 | EBNA-1 inhibitor | ZTA DNA inh | NS3 hel confirm | DNA FID counter-2 | others
CCCNC(=O)C[C@@H]1C[C@@H]2c3cc(NC(=O)C4CCOCC4)ccc3O[C@@H]2[C@H](CO)O1 | · | 0 | · | · | · | · | · | ·
O=C(N[C@@H]1C=C[C@H](CC(=O)N2CCN(c3ccccc3)CC2)O[C@H]1CO)c1ccncc1 | · | 0 | · | · | · | · | · | ·
Cc1cc(OCc2nnc(SC(C)C(=O)O)n2-c2ccccc2)ccc1Cl (configuration not stated) | 53* | 0 | -1 | -33 | -6 | -8 | 40* | -27
COc1ccc(-c2cc(Cl)cc3c(=O)c4ccccc4n(C)c23)cc1F | 67* | 0 | -5 | 5 | 7 | 8 | -3 | -10
O=C1CCCC2=C1C(c1ccco1)Nc1ccc3ccccc3c12 (configuration not stated) | 41* | · | -5 | -6 | 1 | 12 | 36 | -6
CCOC(=O)C1=C(N)N2C(=O)C(C)SC2=C(C(=O)OCC)C1c1ccc(O)cc1 (configuration not stated) | 39* | 0 | 0 | -29 | 10 | -1 | -27 | -29
Cc1cccc(-c2ccc([C@@H]3[C@H](CO)N4CCCCN(S(=O)(=O)c5cn(C)cn5)C[C@@H]34)cc2)c1 | · | 0 | · | · | · | · | · | ·
CCc1ccc(/C=C2\Oc3cc(OC(=O)N4CCOCC4)ccc3C2=O)cc1 | 47* | · | -1 | -1 | -2 | -13 | -6 | -17
CCS(=O)(=O)NCC[C@H]1CC[C@H](NS(=O)(=O)c2cccc(F)c2)[C@H](CO)O1 | · | 0 | · | · | · | · | · | ·
Cc1ccc(-c2csc(Cc3nc(-c4ccc5c(c4)CCC(=O)N5)cs3)n2)cc1 | 40* | 0 | -4 | -26 | 11 | 1 | -3 | -10
O=C(O)c1cc(N/N=C/c2ccc(N3CCOCC3)s2)ccc1Cl | 47* | 0 | 0 | -17 | 1 | 2 | 80* | 27
C[C@H](CO)N1C[C@H](C)[C@@H](CN(C)S(=O)(=O)c2ccc(F)cc2)OCCCC[C@H](C)Oc2ccc(NS(=O)(=O)c3ccc(F)cc3)cc2C1=O | · | 0 | · | · | · | · | · | ·
C=CCNc1nc2ccccc2nc1NS(=O)(=O)c1ccc(Cl)cc1 | 36* | 1 | -2 | -32 | -4 | -10 | 32 | -25
N#C/C(=C\c1ccc2c(c1)OCO2)C(=O)NCc1ccco1 | -12 | 0 | -1 | 11 | 1 | -5 | · | ·
